Assay [1] is described as follows: Her2 expression decrease, cell viability multiplex – SKBR3 breast tumor cells, AlphaScreen, ATP viability, primary screen (AID 461).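 On Her2 level: lower value means less Her2 protein in the cells.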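 On viability: percent of carrier control wells set as 100% viability.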 The conditions noted are these: SKBR3 Her2 protein level, 18-24 h, measured here: SKBR3 viability, ATP luminescence, at 10 µM.
The target of assay [2] is Receptor tyrosine-protein kinase erbB-2 (Homo sapiens) (UniProt P04626). Described as above. Particulars: 18-24 h, at 10 µM, stronger effect = lower value.
Receptor tyrosine-protein kinase erbB-2 (Homo sapiens), sequence (P04626 whole entry, looked up): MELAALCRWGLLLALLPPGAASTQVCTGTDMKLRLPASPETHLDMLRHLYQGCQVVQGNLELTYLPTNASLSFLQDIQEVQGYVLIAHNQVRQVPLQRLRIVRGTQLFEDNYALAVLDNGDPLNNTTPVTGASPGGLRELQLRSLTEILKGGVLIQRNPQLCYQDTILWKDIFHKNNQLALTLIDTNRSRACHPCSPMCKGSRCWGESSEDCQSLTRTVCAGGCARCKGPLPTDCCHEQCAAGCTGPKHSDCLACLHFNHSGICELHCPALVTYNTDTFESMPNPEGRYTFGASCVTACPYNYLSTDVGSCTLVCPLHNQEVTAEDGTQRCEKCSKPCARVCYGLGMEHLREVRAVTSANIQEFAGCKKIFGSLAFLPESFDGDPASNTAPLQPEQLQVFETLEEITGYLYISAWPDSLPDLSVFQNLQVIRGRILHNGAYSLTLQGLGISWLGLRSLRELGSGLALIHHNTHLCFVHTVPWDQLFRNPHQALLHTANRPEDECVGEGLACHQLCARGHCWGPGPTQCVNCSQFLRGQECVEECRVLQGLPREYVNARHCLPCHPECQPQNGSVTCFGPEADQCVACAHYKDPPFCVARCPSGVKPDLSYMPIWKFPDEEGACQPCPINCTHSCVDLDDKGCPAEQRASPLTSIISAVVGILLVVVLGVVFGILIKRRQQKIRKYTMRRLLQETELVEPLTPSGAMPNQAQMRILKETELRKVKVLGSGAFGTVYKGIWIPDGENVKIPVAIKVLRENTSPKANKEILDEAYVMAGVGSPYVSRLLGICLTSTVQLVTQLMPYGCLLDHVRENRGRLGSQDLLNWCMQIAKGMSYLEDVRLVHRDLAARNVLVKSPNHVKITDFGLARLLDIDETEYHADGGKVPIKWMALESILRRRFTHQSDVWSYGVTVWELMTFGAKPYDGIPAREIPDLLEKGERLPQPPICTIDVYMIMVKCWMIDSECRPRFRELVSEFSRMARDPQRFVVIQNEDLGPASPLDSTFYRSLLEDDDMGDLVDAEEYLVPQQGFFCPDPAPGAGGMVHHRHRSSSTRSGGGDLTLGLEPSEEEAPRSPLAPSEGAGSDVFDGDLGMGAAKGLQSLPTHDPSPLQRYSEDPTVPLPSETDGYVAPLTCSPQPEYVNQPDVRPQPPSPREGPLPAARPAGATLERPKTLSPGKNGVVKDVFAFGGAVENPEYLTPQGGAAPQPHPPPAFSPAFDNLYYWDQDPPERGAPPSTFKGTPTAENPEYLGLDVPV
Assay [3] in a line: reduced viability of SK-BR-3 breast cancer cells – cell-based, 24 h, human, pilot screen (AID 572;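 active means viability at or below 10% of carrier control in both of two separate runs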;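 further: compound exposure lasted between 18 and 24 h rather than exactly 24 h; 100% = carrier-treated control wells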). Particulars: SK-BR-3 viability, CellTiter-Glo luminescence, at 10 µM, stronger effect = lower value. A general note: Cellular ATP, detected with luciferase, serves as a proxy for viable cell number.
Assay [4] is described as follows: HUVEC growth inhibition – cell-based, human, primary screen (AID 575;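 active means viability at or below 30% in both replicate assays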;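 further: 100% = median of untreated cell wells with 0.1% DMSO on each plate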). Particulars: HUVEC proliferation, CellTiter-Glo luminescence, 72 h; at 10 µM; stronger effect = lower value. The method, boiled down:
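system = HUVEC primary cells | amount = 1250 cells/well | buffer or medium = supplemented EBM, 2% fetal bovine serum | dosing = single-point 10 µM, DMSO 0.1% final | times = 72 h compound incubation | detection = CTG luminescence | read-out = % viability relative to median vehicle-well signal on each plate | control set = vehicle and MePR control wells | format = collagen-coated 384-well format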

A short description of assay [5]: H69AR cell proliferation blockers – human, duplicate replicates, primary screen (AID 580;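 active means viability at or under a set limit in both replicates, limit being median viability minus 3 SD, cut at about 48% in these data, passing the limit was not always enough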;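 further: 100% = mean luminescence of untreated wells and 0% = no signal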). Particulars: H69AR lung tumor cells viability, ATP luminescence, 72 h; at 10 µM; stronger effect = lower value.
Assay [6] can be described thus: MRP1 drug-resistance reversers in H69AR cells – cell-based, doxorubicin co-treatment, pilot screen (AID 601;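 active means viability loss from added drug above about 55%, and viability with drug at most 40%, in both replicates, limit read from the data, passing the limit was not always enough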). Particulars: CellTiter-Glo, 72 h, at 10 µM; for differential viability (reversal): stronger effect = higher value.
Assay [7] is described as follows: yeast transport mutant growth inhibition pilot in 384-well plates, post-Golgi transport modulator project (AID 636; in the data active means inhibition above about 31%). Particulars: absorbance 615 nm, about 18 h, stronger effect = higher value.
Assay [8] in a line: growth suppression of yeast trafficking mutant, preliminary HTS, modulators of trafficking downstream of Golgi apparatus project, 1536-format plate, OD 615 nm (AID 637; in the data active means inhibition above about 30%). Particulars: yeast transport mutant growth, absorbance 615 nm, 18 h; stronger effect = higher value.
Setting [9] is: H69AR cells + 2 uM doxorubicin, measured here: viability with 2 uM doxorubicin, stronger effect = lower value.
Where [10] appears, read: H69AR cells, compound alone cytotoxicity.

The structures appear in SMILES notation. The source made the active and inactive calls.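 How the source made its calls, unless noted: active means Her2 level under about 52% in both replicate screens, with viability over 70% of control (limit read from the data); inconclusive means Her2 under the limit in one screen only, or viability under 70%; inactive means Her2 level above the set limit.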

`CCc1nnc(NC(=O)C2CCN(c3nccc(C)n3)CC2)s1`: the viability in assay [1] was 112%; in assay [3], 112% (inactive); in assay [4], 100% (inactive); in assay [5] it was 99.5% (inactive); in assay [6] (setting [9]), 93.9%; in assay [6] (setting [10]) it was 99.5%. Further, the Her2 level in assay [2] was 93% (inactive). Also, in assay [6] (H69AR cells + 2 uM doxorubicin), the differential viability (reversal) is 5.65% (inactive). Moreover, the results for the inhibition in assay [7] and in assay [8] were -6.22% (inactive) and -2.17% (inactive), respectively.

For the compound `Cc1csc(NC(=O)CSc2nsc(SCC(=O)Nc3nc(C)cs3)c2C#N)n1`, the viability is 94.5% in assay [1]; 94.5% (inactive) in assay [3]; 58.7% (inactive) in assay [4]; 6.57% (active) in assay [5]; 7.88% in assay [6] (setting [9]); 6.57% in assay [6] (setting [10]). The Her2 level in assay [2] was 69% (inactive). Besides, in assay [6] (H69AR cells + 2 uM doxorubicin), the differential viability (reversal) was -1.3% (inactive). The inhibition is -6.67% (inactive) in assay [7] and -1.43% (inactive) in assay [8].

As to `COc1ccc(-c2nn3c(-c4ccncc4)nnc3s2)cc1OC`, the viability in assay [1] was 105%; in assay [3], 105% (inactive); in assay [4], 104% (inactive); in assay [5] it was 99.2% (inactive); in assay [6] (setting [9]), 108%; in assay [6] (setting [10]), 99.2%. In addition, the Her2 level in assay [2] is 116% (inactive). For the same compound, the differential viability (reversal) in assay [6] (H69AR cells + 2 uM doxorubicin) was -8.5% (inactive). Also, the inhibition in assay [7] was -0.39% (inactive); in assay [8] it was 0.16% (inactive).

For the compound `CC(=O)Nc1ccc(S(=O)(=O)Nc2nc3n(n2)C(c2ccccc2)CC(=O)N3)cc1` (stereo not given), the viability in assay [1] was 99.5%; in assay [3], 99.5% (inactive); in assay [4] it was 102% (inactive); in assay [5] it was 107% (inactive); in assay [6] (setting [9]), 99.9%; in assay [6] (setting [10]), 107%. The Her2 level in assay [2] is 83.5% (inactive). The differential viability (reversal) in assay [6] (H69AR cells + 2 uM doxorubicin) was 6.67% (inactive). Further, the inhibition in assay [7] was -7.7% (inactive); in assay [8], -0.32% (inactive).

Turning to `CC1CN(C(=O)c2scc3c2OCCO3)CC(C)O1` (stereo not given), the viability in assay [1] was 102%; in assay [3], 102% (inactive); in assay [4], 101% (inactive); in assay [5], 104% (inactive); in assay [6] (setting [9]), 91.9%; in assay [6] (setting [10]), 104%. Also, the Her2 level in assay [2] is 76% (inactive). Moreover, the differential viability (reversal) in assay [6] (H69AR cells + 2 uM doxorubicin) was 12.1% (inactive). The inhibition in assay [7] is -7.3% (inactive); in assay [8], 5.24% (inactive).

In the case of `O=c1[nH]c(SCc2ccccc2Cl)nc2c1CCCC2`, the viability in assay [1] was 100%; in assay [3], 100% (inactive); in assay [4] it was 65.4% (inactive); in assay [5], 89.5% (inactive); in assay [6] (setting [9]), 92.7%; in assay [6] (setting [10]) it was 89.5%. Further, the Her2 level in assay [2] was 75.5% (inactive). Besides, in assay [6] (H69AR cells + 2 uM doxorubicin), the differential viability (reversal) is -3.21% (inactive). Besides, the inhibition is -5.13% (inactive) in assay [7] and 0.17% (inactive) in assay [8].

On to `CC(=O)Nc1ccc(S(=O)(=O)N2CCN=C2C)cc1`, for which the viability in assay [1] was 92.5%; in assay [3] it was 92.5% (inactive); in assay [4], 109% (inactive); in assay [5] it was 99.4% (inactive); in assay [6] (setting [9]), 96.8%; in assay [6] (setting [10]) it was 99.4%. The Her2 level in assay [2] is 95% (inactive). In assay [6] (H69AR cells + 2 uM doxorubicin), the differential viability (reversal) was 2.62% (inactive). Further, the figures for the inhibition in assay [7] and in assay [8] were -6.27% (inactive) and -5.08% (inactive), respectively.

As to `COc1ccc(C2=NOC(C(=O)NCc3ccc(F)cc3)C2)cc1OC` (stereo not given), the viability is 95.5% in assay [1]; 95.5% (inactive) in assay [3]; 42% (inactive) in assay [4]; 29.3% (active) in assay [5]; 63.9% in assay [6] (setting [9]); 29.3% in assay [6] (setting [10]). Also, in assay [2], the Her2 level is 87.5% (inactive). Besides, in assay [6] (H69AR cells + 2 uM doxorubicin), the differential viability (reversal) is -34.5% (inactive). For the same compound, the inhibition in assay [7] is -1.32% (inactive); in assay [8], 5.4% (inactive).

With `CCn1nc(C(=O)OCC(=O)c2cc(C)n(Cc3cccs3)c2C)c2ccccc2c1=O`, the viability in assay [1] was 93.5%; in assay [3] it was 93.5% (inactive); in assay [4], 84.1% (inactive); in assay [5], 83.6% (inactive); in assay [6] (setting [9]) it was 93%; in assay [6] (setting [10]) it was 83.6%. The Her2 level in assay [2] was 93% (inactive). For the same compound, the differential viability (reversal) in assay [6] (H69AR cells + 2 uM doxorubicin) is -9.39% (inactive). Moreover, the results for the inhibition in assay [7] and in assay [8] were -3.2% (inactive) and 26.6% (inactive), respectively.

In the case of `CCOc1ccc(C(c2nnnn2Cc2ccccc2)N2CCN(C(=O)c3ccco3)CC2)cc1` (stereo not given), the viability in assay [1] is 92.5%; in assay [3], 92.5% (inactive); in assay [4], 85.8% (inactive); in assay [5], 98.3% (inactive); in assay [6] (setting [9]), 103%; in assay [6] (setting [10]), 98.3%. Moreover, in assay [2], the Her2 level is 106% (inactive). The differential viability (reversal) in assay [6] (H69AR cells + 2 uM doxorubicin) was -4.47% (inactive). Further, the values for the inhibition in assay [7] and in assay [8] were 0.53% (inactive) and -1.9% (inactive), respectively.

`COc1ccc(-c2nnc3ccc(SC(C(C)=O)C(C)=O)nn23)cc1OC`: the viability in assay [1] is 90%; in assay [3] it was 90% (inactive); in assay [4], 87.8% (inactive); in assay [5] it was 82.9% (inactive); in assay [6] (setting [9]), 78%; in assay [6] (setting [10]), 82.9%. Besides, the Her2 level in assay [2] was 86.5% (inactive). Also, the differential viability (reversal) in assay [6] (H69AR cells + 2 uM doxorubicin) was 4.92% (inactive). For the same compound, the inhibition in assay [7] was -6.62% (inactive); in assay [8] it was 6.17% (inactive).

Consider `CCOC(=O)N1CCN(C(=O)CN2C(=O)COc3ccc(C)cc32)CC1`, for which the viability in assay [1] is 98%; in assay [3], 98% (inactive); in assay [4] it was 95.7% (inactive); in assay [5] it was 94.2% (inactive); in assay [6] (setting [9]), 92.3%; in assay [6] (setting [10]) it was 94.2%. In assay [2], the Her2 level was 94.5% (inactive). The differential viability (reversal) in assay [6] (H69AR cells + 2 uM doxorubicin) was 1.89% (inactive). In addition, the values for the inhibition in assay [7] and in assay [8] were -2.89% (inactive) and 6% (inactive), respectively.

Take `Cc1nc(-c2cnn(-c3ccccc3)c2)c2cc(C)oc2n1`: the viability in assay [1] was 74.5%; in assay [3] it was 74.5% (inactive); in assay [4] it was 67.2% (inactive); in assay [5] it was 90.7% (inactive); in assay [6] (setting [9]), 87.4%; in assay [6] (setting [10]), 90.7%. For the same compound, the Her2 level in assay [2] was 76% (inactive). Further, the differential viability (reversal) in assay [6] (H69AR cells + 2 uM doxorubicin) is 3.27% (inactive). Further, the inhibition in assay [7] is -2.11% (inactive); in assay [8] it was 3.28% (inactive).

On to `Cc1ccc(Cn2nnc3c(=O)[nH]c(C4CCN(C(=O)c5cccs5)CC4)nc32)cc1`, for which the viability is 90.5% in assay [1]; 90.5% (inactive) in assay [3]; 73.4% (inactive) in assay [4]; 86% (inactive) in assay [5]; 83.8% in assay [6] (setting [9]); 86% in assay [6] (setting [10]). For the same compound, in assay [2], the Her2 level was 84% (inactive). Also, the differential viability (reversal) in assay [6] (H69AR cells + 2 uM doxorubicin) was 2.21% (inactive). Further, the inhibition was -3.73% (inactive) in assay [7] and -1.94% (inactive) in assay [8].

Take `O=C(COC(=O)C1CCN(S(=O)(=O)c2cccs2)CC1)c1cc2ccccc2o1`: the viability is 104% in assay [1]; 104% (inactive) in assay [3]; 91.9% (inactive) in assay [4]; 96.2% (inactive) in assay [5]; 93.8% in assay [6] (setting [9]); 96.2% in assay [6] (setting [10]). Moreover, the Her2 level in assay [2] is 83% (inactive). Besides, the differential viability (reversal) in assay [6] (H69AR cells + 2 uM doxorubicin) is 2.38% (inactive). The figures for the inhibition in assay [7] and in assay [8] were -2.19% (inactive) and -0.63% (inactive), respectively.

Regarding `COCCn1c(COc2ccc(Cl)cc2)nnc1SCC(N)=O`, the viability is 85.5% in assay [1]; 85.5% (inactive) in assay [3]; 98.8% (inactive) in assay [4]; 109% (inactive) in assay [5]; 90.8% in assay [6] (setting [9]); 109% in assay [6] (setting [10]). The Her2 level in assay [2] is 84.5% (inactive). The differential viability (reversal) in assay [6] (H69AR cells + 2 uM doxorubicin) is 18.1% (inactive). Moreover, the inhibition in assay [7] is -5.41% (inactive); in assay [8], 2.54% (inactive).

One may read the viability as a read-out of living cells in per cent, often relative to untreated cells. One may read the inhibition as the change of the read-out against control, counted positive when it falls.

These data come from PubChem BioAssay.
